# From ChEMBL document CHEMBL1811802, “Synthesis and significant cytostatic activity of 7-hetaryl-7-deazaadenosines” (J Med Chem, 2011)
# The source made the active and inactive calls. The calls are words filed in the database; no cut-off is given here.
# Experiments:
# DU-145 = assay: Metabolic stability in human DU145 cells assessed as sodium ((2R,3S,4R,5R)-5-(4-amino-7H-pyrrolo[2,3-d]pyrimidin-7-yl)-3,4-dihydroxytetrahydrofuran-2-yl)methyl hydrogenphosphate-NMP formation per million of cells at 10 uM after 6 hrs by LC/MS/MS analysis; format: ADME, cell-based; settings: du-145, 6 h
# In short: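 Du145 seeded at 60% confluence in MEM/10% FBS; next day exposed to 10 μM compound for 6 or 24 h. Cells trypsinized, extracted in 70% MeOH, dried, resuspended in 1 mM ammonium phosphate pH 8.5. Nucleoside, NMP and NTP quantified by ion-pairing (dimethylhexylamine) LC/MS/MS against untreated-cell-extract standard curves; pmol per million cells.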
# MCF7 = assay: Cytotoxicity against human MCF7 cells after 3 days by MTT assay; format: functional, cell-based; settings: MCF7, 72 h
# [1] = Cytotoxicity against human HeLaS3 cells after 3 days by XTT assay; format: functional, cell-based; settings: HeLa S3, 72 h
# In short: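 Suspension-grown cell lines, 3-day compound incubation; viability read by XTT metabolic assay; IC50 averaged from four independent experiments.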
# HeLa = assay: Cytotoxicity against human HeLa cells after 3 days by MTT assay; format: functional, cell-based; settings: 72 h
# [2] = Cytotoxicity against human NCI-H146 cells after 3 days by MTT assay; format: functional, cell-based; settings: NCI-H146, 72 h
# MDA-MB-231 = assay: Cytotoxicity against human MDA-MB-231 cells after 3 days by MTT assay; format: functional, cell-based; settings: MDA-MB-231, 72 h
# EL4 = assay: Cytotoxicity against mouse EL4 cells after 3 days by MTT assay; format: functional, cell-based; settings: EL4, 72 h
# BV-173 = assay: Cytotoxicity against human BV173 cells after 3 days by MTT assay; format: functional, cell-based; settings: BV-173, 72 h
# BJ = assay: Cytotoxicity against human BJ cells after 3 days by MTT assay; format: cell-based; settings: 72 h
# HCT-116 [3] = assay: Cytotoxicity against human HCT116 cells after 3 days by MTT assay; format: functional, cell-based; settings: HCT-116, 72 h
# HCT-116 [4] = assay: Cytostatic activity against human HCT116 cells after 5 days by SRB assay; format: functional; settings: HCT-116, 120 h
# In short: (§1)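 Cells seeded per line density, overnight at 37 °C; day-zero plate TCA-fixed. 5-fold serial dilutions added, 5-day incubation; TCA fixation, 0.057% SRB in 1% acetic acid 30 min, dye dissolved in 10 mM Tris pH 10.5, A500. Growth relative to day-zero and untreated; GIC50 from sigmoidal dose–response fit; mean of two independent experiments.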
# CCRF-CEM = assay: Inhibition of DNA synthesis in human CCRF-CEM cells assessed as BrdU incorporation at 1 to 5 times GI50 after 1 hr by FACS analysis; format: functional, cell-based; settings: in the assay text read “at 5 times GI50 after longer incubation” for “at 1 to 5 times GI50 after 1 hr”
# In short: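 CCRF-CEM cultured as for cell cycle (1× or 5× GIC50), pulsed with 10 μM BrdU for 30 min before harvest. Ethanol-fixed, DNA denatured in 2 M HCl, anti-BrdU then FITC secondary antibody, propidium iodide/RNase counterstain, flow cytometry at 488 nm.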
# [5] = Antitumor activity against mouse P388D1 cells xenografted in DBA/2 mouse assessed as increase of mean survival days at 35 mg/kg, ip qd administered as 2 cycles on day 1 to 3 and day 8 to 10; settings: route intraperitoneal
# HCT-15 = assay: Cytostatic activity against human HCT15 cells after 5 days by SRB assay; format: functional; settings: HCT-15, 120 h; in short: as §1
# LNCaP = assay: Cytotoxicity against human LNCAP cells after 3 days by MTT assay; format: functional, cell-based; settings: 72 h
# CT26 = assay: Cytotoxicity against mouse CT26 cells after 3 days by MTT assay; format: functional, cell-based; settings: CT26, 72 h
# MT4 = assay: Cytostatic activity against human MT4 cells after 5 days by SRB assay; format: functional; settings: MT4, 120 h
# K562 = assay: Cytotoxicity against human paclitaxel resistant K562 cells after 3 days by MTT assay; format: functional, cell-based; settings: K562, 72 h
# [6] = Antitumor activity against mouse P388D1 cells xenografted in DBA/2 mouse assessed as increase of lifespan at 35 mg/kg, ip qd administered as 2 cycles on day 1 to 3 and day 8 to 10; settings: route intraperitoneal
# [7] = Cytotoxicity against human U87MG cells after 3 days by MTT assay; format: functional, cell-based, U-87MG ATCC; settings: U-87 MG, 72 h
compound,measurement,setting,value
Nc1ncnc2c1c(-c1cccs1)cn2[C@@H]1O[C@H](CO)[C@@H](O)[C@H]1O,Stability,DU-145,5.04 pmol
same,IC50,MCF7,528 nM
same,IC50,[1],20 nM
same,IC50,HeLa,33 nM
same,IC50,[2],> 10000 nM
same,IC50,MDA-MB-231,26 nM
same,IC50,EL4,9300 nM
same,IC50,BV-173,105 nM
same,IC50,BJ,9850 nM
same,IC50,HCT-116 [3],60 nM
same,GI50,HCT-116 [4],2.6 nM
same,inhibition,CCRF-CEM,Active
same,MSD,[5],15 days
same,GI50,HCT-15,11 nM
same,IC50,LNCaP,18 nM
same,IC50,CT26,124 nM
same,GI50,MT4,35 nM
same,IC50,K562,47 nM
same,Activity,[6],28%
same,IC50,[7],> 10000 nM
